Test results as given in ChEMBL document CHEMBL1139226, “Partial retro-inverso, retro, and inverso modifications of hydrazide linked bifunctional peptides for opioid and cholecystokinin (CCK) receptors” (J Med Chem, 2007).

Tests used:
[1] = target: Mu-type opioid receptor (Rattus norvegicus) (UniProt P33535); test: (§1) Activity at rat mu opioid receptor expressed in CHO cells by [35S]GTPgammaS binding assay; type: functional, cell-based
Summary of the method: (§2)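 Receptors expressed in CHO cells; agonist-stimulated GTP-γ-S binding reported as net total bound/basal binding × 100. Log EC50 from nonlinear regression of at least two independent experiments.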

[2] = target: T1, Delta-type opioid receptor (Homo sapiens, UniProt P41143); test: Activity at human delta opioid receptor expressed in CHO cells by [35S]GTP-gamma-S binding assay; type: functional, cell-based; conditions: for Log IC50: cho; summary of the method: as §2
T1 sequence (P41143 whole entry): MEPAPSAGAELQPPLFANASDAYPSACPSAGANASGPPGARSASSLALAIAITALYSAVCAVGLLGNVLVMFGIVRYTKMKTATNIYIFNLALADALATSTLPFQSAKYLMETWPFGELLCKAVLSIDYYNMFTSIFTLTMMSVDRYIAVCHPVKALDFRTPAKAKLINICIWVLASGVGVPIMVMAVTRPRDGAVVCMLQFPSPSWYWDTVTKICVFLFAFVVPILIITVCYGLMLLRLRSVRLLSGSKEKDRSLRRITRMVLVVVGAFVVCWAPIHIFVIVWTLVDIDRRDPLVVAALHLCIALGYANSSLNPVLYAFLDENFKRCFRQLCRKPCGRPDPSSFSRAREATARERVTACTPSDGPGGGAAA

Mu-type opioid receptor [3] = target: Mu-type opioid receptor (Cavia porcellus, UniProt P97266); test: Activity at mu opioid receptor assessed as contraction of electrically-stimulated Hartley guinea pig ileum; type: functional, tissue-based
Sequence of Mu-type opioid receptor (Cavia porcellus, UniProt P97266) (P97266 whole entry): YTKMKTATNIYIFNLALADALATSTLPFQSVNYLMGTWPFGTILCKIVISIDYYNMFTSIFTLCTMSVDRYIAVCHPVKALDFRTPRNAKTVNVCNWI
Summary of the method: (§3)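 Electrically stimulated isolated tissue; value is concentration giving 50% inhibition of muscle contraction.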

[4] = target: T2, Cholecystokinin receptor type A (Homo sapiens, UniProt P32238); test: Displacement of [125I]CCK8-SO3 from human CCK1 receptor expressed in HEK293 cells; type: cell-based
T2 sequence (P32238 whole entry): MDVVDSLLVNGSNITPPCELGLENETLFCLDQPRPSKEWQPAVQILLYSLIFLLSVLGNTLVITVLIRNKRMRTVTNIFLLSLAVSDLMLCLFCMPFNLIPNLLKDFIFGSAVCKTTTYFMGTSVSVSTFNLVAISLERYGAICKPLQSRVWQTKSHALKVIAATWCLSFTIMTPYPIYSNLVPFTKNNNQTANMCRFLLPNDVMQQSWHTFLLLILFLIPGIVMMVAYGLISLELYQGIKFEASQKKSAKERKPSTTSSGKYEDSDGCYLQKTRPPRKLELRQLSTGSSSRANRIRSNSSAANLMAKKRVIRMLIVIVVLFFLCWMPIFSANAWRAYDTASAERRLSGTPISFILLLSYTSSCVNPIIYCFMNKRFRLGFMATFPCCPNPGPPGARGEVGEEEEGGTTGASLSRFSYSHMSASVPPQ

Mu-type opioid receptor [5] = target: T3, Mu-type opioid receptor (Rattus norvegicus, UniProt P33535); test: Displacement of [3H]DAMGO from rat mu opioid receptor expressed in HN9.10 cells; type: cell-based
T3 sequence (P33535 whole entry): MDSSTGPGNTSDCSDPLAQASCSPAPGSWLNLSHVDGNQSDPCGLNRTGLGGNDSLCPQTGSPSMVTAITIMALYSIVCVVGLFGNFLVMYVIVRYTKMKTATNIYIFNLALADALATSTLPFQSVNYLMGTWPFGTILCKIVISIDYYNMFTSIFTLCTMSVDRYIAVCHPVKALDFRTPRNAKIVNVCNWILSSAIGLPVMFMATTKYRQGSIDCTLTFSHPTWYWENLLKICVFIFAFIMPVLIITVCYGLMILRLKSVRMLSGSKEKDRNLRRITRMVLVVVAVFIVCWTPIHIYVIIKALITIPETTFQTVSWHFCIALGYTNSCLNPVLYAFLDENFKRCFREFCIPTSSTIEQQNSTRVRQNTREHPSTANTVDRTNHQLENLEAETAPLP

[6] = target: T4, Gastrin/cholecystokinin type B receptor (Homo sapiens, UniProt P32239); test: Displacement of [125I]CCK8-SO3 from human CCK2 receptor expressed in HEK293 cells; type: cell-based
T4 sequence (P32239 whole entry): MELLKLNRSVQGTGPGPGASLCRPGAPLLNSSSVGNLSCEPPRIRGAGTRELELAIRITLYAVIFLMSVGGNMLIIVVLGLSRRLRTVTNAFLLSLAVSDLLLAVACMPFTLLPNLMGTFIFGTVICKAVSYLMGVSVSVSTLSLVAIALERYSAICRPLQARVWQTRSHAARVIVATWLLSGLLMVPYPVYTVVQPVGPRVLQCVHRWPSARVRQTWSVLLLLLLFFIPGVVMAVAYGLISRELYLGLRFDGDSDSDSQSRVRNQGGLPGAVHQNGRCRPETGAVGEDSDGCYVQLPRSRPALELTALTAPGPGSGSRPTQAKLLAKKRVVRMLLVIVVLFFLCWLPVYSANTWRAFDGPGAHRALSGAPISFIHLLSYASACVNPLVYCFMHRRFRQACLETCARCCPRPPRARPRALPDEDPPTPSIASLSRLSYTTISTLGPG

Mu-type opioid receptor [7] = target: T3, Mu-type opioid receptor; test: as §1; type: functional, cell-based; summary of the method: as §2
[8] = target: Delta-type opioid receptor (Mus musculus, UniProt P32300); test: Activity at delta opioid receptor in ICR mouse by MVD assay; type: functional, tissue-based; summary of the method: as §3
Sequence of Delta-type opioid receptor (Mus musculus, UniProt P32300) (P32300 whole entry): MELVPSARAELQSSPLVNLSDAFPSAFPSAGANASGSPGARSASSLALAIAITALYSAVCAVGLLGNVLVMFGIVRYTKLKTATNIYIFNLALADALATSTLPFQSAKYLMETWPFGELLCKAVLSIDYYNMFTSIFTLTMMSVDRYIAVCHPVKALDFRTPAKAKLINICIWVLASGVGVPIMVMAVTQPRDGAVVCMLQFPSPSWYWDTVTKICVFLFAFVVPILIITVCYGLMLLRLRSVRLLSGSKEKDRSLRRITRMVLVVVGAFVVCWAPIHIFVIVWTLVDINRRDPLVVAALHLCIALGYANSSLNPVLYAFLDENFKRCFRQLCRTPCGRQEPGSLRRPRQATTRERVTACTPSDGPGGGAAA

[9] = target: T1, Delta-type opioid receptor; test: Displacement of [3H]DPDPE from human delta opioid receptor expressed in HN9.10 cells; type: cell-based
[10] = target: T4, Gastrin/cholecystokinin type B receptor; test: Activity at human CCK2 receptor expressed in HEK293 cells assessed as level of [3H]inositol produced relative to control; type: functional, cell-based

Sequence of Mu-type opioid receptor (Rattus norvegicus) (P33535 whole entry): as the sequence (P33535 whole entry) above

For `CCCC[C@H](NC(=O)[C@@H](Cc1cc2ccccc2[nH]1)NC(=O)OC(C)(C)C)C(=O)N[C@@H](CC(=O)O)C(=O)N[C@@H](Cc1ccccc1)C(=O)NNC(=O)[C@H](Cc1ccccc1)NC(=O)CNC(=O)[C@@H](C)NC(=O)[C@@H](N)Cc1ccc(O)cc1`, which Emax [1] is on record?
Its Emax is 170%.

What about the Emax [2] of the same molecule?
The Emax was 100%.

With `CCCC[C@H](NC(=O)[C@H](N)Cc1cc2ccccc2[nH]1)C(=O)N[C@@H](CC(=O)O)C(=O)N[C@@H](Cc1ccccc1)C(=O)NNC(=O)[C@H](Cc1ccccc1)NC(=O)CNC(=O)[C@@H](C)NC(=O)[C@@H](N)Cc1ccc(O)cc1` as the molecule, how does the Emax [1] read?
Its Emax is 82%.

And the Emax [2]?
The Emax was 64%.

How did the IC50 (Mu-type opioid receptor [3]) turn out when `CCCC[C@@H](NC(=O)[C@@H](CC(=O)O)NC(=O)[C@@H](Cc1ccccc1)NC(=O)OC(C)(C)C)C(=O)N[C@@H](Cc1cc2ccccc2[nH]1)C(=O)NNC(=O)[C@H](Cc1ccccc1)NC(=O)CNC(=O)[C@@H](C)NC(=O)[C@@H](N)Cc1ccc(O)cc1` was run?
The IC50 was 530 nM.

And the IC50 [4]?
Its IC50 is 132 nM.

And the Ki [4]?
Its Ki is 0.13 µM.

And the IC50 (Mu-type opioid receptor [5])?
Its IC50 is 132 nM.

And the Ki (Mu-type opioid receptor [5])?
Its Ki is 56 nM.

What about the IC50 [6] of the same molecule?
The IC50 was 1100 nM.

What about the Ki [6] of the same molecule?
The Ki was 1100 nM.

What about the Emax [1] of the same molecule?
Its Emax is 71%.

And the log EC50 (Mu-type opioid receptor [7])?
Its log EC50 is -6.76.

And the IC50 [8]?
Its IC50 is 18 nM.

What about the IC50 [9] of the same molecule?
The IC50 was 9.12 nM.

What about the Ki [9] of the same molecule?
The Ki was 3.9 nM.

And the EC50 [2]?
The EC50 was 13 nM.

What about the Emax [2] of the same molecule?
The Emax was 99%.

What about the IC50 [2] of the same molecule?
The IC50 was 12.3 nM.

`CCCC[C@H](NC(=O)[C@H](N)Cc1c[nH]c2ccccc12)C(=O)N[C@@H](CC(=O)O)C(=O)N[C@@H](Cc1ccccc1)C(=O)NNC(=O)[C@H](Cc1ccccc1)NC(=O)CNC(=O)[C@@H](C)NC(=O)[C@@H](N)Cc1ccc(O)cc1` was tested. Which Ki (Mu-type opioid receptor [5]) did it give?
The Ki was 0.5 nM.

And the EC50 (Mu-type opioid receptor [7]; cho)?
The EC50 was 96 nM.

What about the “Log IC50” value (Mu-type opioid receptor [7]; cho) of the same molecule?
The value was -8.02.

And the “Log IC50” value [2]?
Its value is -8.02.

What about the EC50 [10] of the same molecule?
Its EC50 is 4.6 nM.

What about the “Log IC50” value [10] of the same molecule?
The value was -8.34.

With `CCCC[C@H](NC(=O)[C@@H](Cc1c[nH]c2ccccc12)NC(=O)OC(C)(C)C)C(=O)N[C@@H](CC(=O)O)C(=O)N[C@@H](Cc1ccccc1)C(=O)NNC(=O)[C@H](Cc1ccccc1)NC(=O)CNC(=O)[C@@H](C)NC(=O)[C@@H](N)Cc1ccc(O)cc1` as the molecule, how does the “Log IC50” value (Mu-type opioid receptor [7]; cho) read?
Its value is -6.69.

And the “Log IC50” value [2]?
Its value is -7.13.

And the EC50 [10]?
The EC50 was 16 nM.

What about the “Log IC50” value [10] of the same molecule?
Its value is -7.8.

How did the IC50 (Mu-type opioid receptor [3]) turn out when `CCCC[C@@H](NC(=O)[C@H](Cc1cc2ccccc2[nH]1)NC(=O)OC(C)(C)C)C(=O)N[C@H](CC(=O)O)C(=O)N[C@H](Cc1ccccc1)C(=O)NNC(=O)[C@H](Cc1ccccc1)NC(=O)CNC(=O)[C@@H](C)NC(=O)[C@@H](N)Cc1ccc(O)cc1` was run?
The IC50 was 210 nM.

What about the Ki [4] of the same molecule?
Its Ki is 8.3 µM.

What about the IC50 (Mu-type opioid receptor [5]) of the same molecule?
Its IC50 is 79.4 nM.

What about the Ki (Mu-type opioid receptor [5]) of the same molecule?
The Ki was 34 nM.

And the Ki [6]?
Its Ki is > 10000 nM.

And the Emax [1]?
The Emax was 106%.

And the EC50 (Mu-type opioid receptor [7])?
Its EC50 is 1.3 nM.

What about the log EC50 (Mu-type opioid receptor [7]) of the same molecule?
Its log EC50 is -8.9.

And the IC50 [8]?
The IC50 was 31 nM.

What about the IC50 [9] of the same molecule?
Its IC50 is 16.2 nM.

And the Ki [9]?
The Ki was 6.9 nM.

What about the EC50 [2] of the same molecule?
Its EC50 is 8.4 nM.

What about the Emax [2] of the same molecule?
The Emax was 93%.

And the IC50 [2]?
The IC50 was 8.32 nM.
